Source: PubChem (several laboratories)
In the library only some 9.6% were active in any assay of this set; here they are far more common.
bCat KO growth: beta-catenin-lacking colon tumor cell growth suppression | HCT116 beta-catenin knockout viability, CellTiter-Glo, 60 h; stronger effect = lower value | viability, % at 10 µM | hit rate 1.5% among 140,000 | AID 818;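 active = viability at or under a set limit, the compound median less 4 SD, cut at about 6% in these data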;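 note: 0% = Hyamine 1622 control at 20 µM and 100% = untreated cell control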
PMI act hi M6P: increases human PMI activity with near-saturating mannose 6-phosphate; activation factor at 20 µM; hit rate 0.34% among 190,000; coupled PMI enzyme assay, resazurin fluorescence, 20 min; stronger effect = higher value; 1 = untreated enzyme, 0 = substrate-free blank; AID 1216;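 active = activation factor of 2 or more at 20 µM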
Target sequence (P34949 whole entry, looked up): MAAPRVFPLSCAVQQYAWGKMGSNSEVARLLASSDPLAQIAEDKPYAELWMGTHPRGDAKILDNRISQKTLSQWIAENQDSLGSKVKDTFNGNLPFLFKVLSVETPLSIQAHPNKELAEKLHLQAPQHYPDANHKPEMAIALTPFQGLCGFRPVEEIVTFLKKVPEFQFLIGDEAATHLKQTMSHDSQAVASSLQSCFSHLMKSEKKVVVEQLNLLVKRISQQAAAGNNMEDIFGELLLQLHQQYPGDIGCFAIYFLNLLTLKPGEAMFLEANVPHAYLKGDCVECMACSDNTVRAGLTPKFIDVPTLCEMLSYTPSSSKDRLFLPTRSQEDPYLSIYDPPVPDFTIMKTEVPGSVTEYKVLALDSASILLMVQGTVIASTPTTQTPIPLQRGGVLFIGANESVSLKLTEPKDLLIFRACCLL
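Material: human phosphomannose isomerase with PGI, G6PDH, diaphorase coupling enzymes; amount: PMI at 15 ng/mL final; also added: Mannose-6-phosphate 1.0 mM (near-saturating) plus 0.22 mM NADP+; incubation: enzyme reaction with compound 20 min at room temperature; signal: resorufin fluorescence (Ex 544/Em 590 nm) from resazurin via diaphorase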
Lmaj promast: reduces viability of Leishmania major promastigotes. resazurin fluorescence viability. inhibition, % at 10 µM. hit rate 9% among 200,000; in the data active = inhibition above about 50%;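 note: promastigotes grown with compound for 44 hours at 28 °C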
HCT116 PTEN-null: suppresses growth of cells with PTEN deletion | AID 827 | viability, % at 10 µM | hit rate 1.2% among 140,000 | HCT116 PTEN-null viability, CellTiter-Glo, 60 h; stronger effect = lower value;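 active = viability at or below a set limit, 4 SD under the median of all tested compounds, cut at about 3.7% in these data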;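 note: PTEN knockout HCT116 line with beta catenin targeted HCT116 as companion control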
PMI act: phosphomannose isomerase (human) activation | P34949 | purified human PMI, coupled resazurin fluorescence, 20 min; stronger effect = higher value; 1 = vehicle control, 0 substrate-free wells | activation factor at 20 µM | hit rate 0.005% among 190,000 | AID 1214;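 active = activation factor of 2 or more at 20 µM, relative to plate controls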
* = called active by the depositor; . = no result shown.

SMILES | bCat KO growth | PMI act hi M6P | Lmaj promast | HCT116 PTEN-null | PMI act
O=C(CN1C(=O)COc2ccccc21)NCCN1CCC(Cc2ccccc2)CC1 | 68.0 | 1 | 67.0* | 77.0 | 1
C/C(CC(=O)Nc1ccc(F)cc1)=N\NC(=O)c1ccccn1 | . | 0.9 | -6.3 | . | 0.9
CCCC1=[N+](CC(=O)c2ccccc2)CCn2c(C)ccc21 | 55.4 | 1.2 | 89.5* | 46.3 | 1.2
CN(C)S(=O)(=O)c1ccc(N2CCCC2)c(C(=O)Nc2nc(-c3ccc(F)c(F)c3)cs2)c1 | 89.3 | 0.9 | 52.5* | 95.8 | 0.9
O=C(COC(=O)CC(c1ccccc1)c1ccccc1)NCc1ccc(Cl)cc1 | 76.9 | 1 | 68.8* | 75.0 | 1
COc1ccc(NC(=S)N/N=C/c2cccn2Cc2ccc(F)cc2)cc1 | . | 1 | 1.8 | . | 1
CCOc1cc(/C=C\[N+](=O)[O-])ccc1OCC(=O)Nc1ccccc1C | 2.1* | 0.9 | 71.2* | 1.9* | 1
CCOC(=O)c1ccc(Oc2c(C)oc3cc(OS(C)(=O)=O)ccc3c2=O)cc1 | 81.8 | 1 | 52.9* | 78.6 | 0.9
N/C(=N\OC(=O)CSc1ccccc1)c1ccc([N+](=O)[O-])cc1 | 93.9 | 1 | 64.0* | 104.3 | 0.9
COc1ccc(Cl)cc1NC(=O)NC1CCCCC1 | 83.2 | 1 | 99.8* | 69.1 | 1
CC1=Nc2ccccc2N=C(NC(=O)CN2CCN(c3ccccc3)CC2)C1c1ccccc1 (stereo not drawn) | . | 0.9 | 1.0 | . | 0.9
COC(=O)c1cccc(NC(=O)CCc2ccccc2)c1 | 98.4 | 1 | -8.3 | 94.3 | 1
CCN1CCN(C(=S)NCc2ccc(C)cc2)CC1 | 86.9 | 1 | 83.4* | 89.6 | 0.8
NNc1nc2cccnc2n(CCNc2ncc(C(F)(F)F)cc2Cl)c1=O | . | 1 | -6.5 | . | 1.1
COc1ccc(N(Cc2ccco2)C(=O)c2ccccc2F)cc1OC | 73.9 | 1 | 59.0* | 67.3 | 1.1
Cc1nc(NC2=NCN(CCCN3CCOCC3)CN2)nc2c(C)cccc12 | 18.8 | 1 | 88.4* | 26.1 | 1
CCCCOC(=O)c1ccc(S(N)(=O)=O)o1 | 100.3 | 1 | 16.4 | 98.7 | 1
CCOC(=O)C(C)(C)N(Cc1ccc(Cl)cc1)S(=O)(=O)c1ccc(Cl)c([N+](=O)[O-])c1 | 1.1* | 0.9 | 99.2* | 1.6* | 1
Cc1cccc(C(=O)NNC(=O)c2ccccc2C)c1 | . | 1 | -3.0 | . | 1
Cc1cc2oc(=O)cc(CN3CCN(Cc4ccc5c(c4)OCO5)CC3)c2cc1C | 78.7 | 0.9 | 94.4* | 67.9 | 1
Cc1nn2c(N3CCCC3)cc(C(C)C)nc2c1-c1ccccc1 | 89.2 | 0.8 | 86.7* | 72.1 | 0.9
CC1=NN(C(=O)Cn2nc([N+](=O)[O-])cc2C)C(O)(C(F)(F)F)C1 (stereo not drawn) | 95.2 | 0.9 | 44.7 | 105.4 | 0.9
O=c1c(Cl)c(Cl)cnn1Cc1ccccc1Cl | 1.7* | 0.9 | 75.8* | 1.9* | 0.7
Cc1cc(C)cc(OCC(=O)OCC(=O)N2CC(=O)Nc3ccccc32)c1 | . | 0.9 | -2.5 | . | 0.9
CCN(CC)S(=O)(=O)c1ccc(NC(=O)c2cc(C(=O)OC)cc([N+](=O)[O-])c2)cc1 | 81.4 | 0.9 | 29.8 | 70.6 | 0.9
SMILES | bCat KO growth | PMI act hi M6P | Lmaj promast | HCT116 PTEN-null | PMI act
Cc1c(NC(=O)c2ccco2)cccc1-c1nc2cccnc2s1 | 83.4 | 1.1 | 0.1 | 100.5 | 1
CCN(CC)c1ccc(NC(=O)c2ccccc2Br)cc1S(=O)(=O)Nc1ccccc1OC | 68.3 | 0.5 | 96.7* | 66.8 | 0.4
CCN(CCCNC(=O)CC(C(=O)N1CCc2ccccc21)n1ccnc1)c1ccccc1 (stereo not drawn) | 85.3 | 0.7 | 99.9* | 88.9 | 0.8
Cc1ccc2nc(NC(=S)NC(=O)c3cccs3)sc2c1 | 93.2 | 1.1 | 58.9* | 84.6 | 1
CC(C)(C)n1nnnc1C(c1ccc(C#N)cc1)N1CCCC2(CCCCC2)C1 (stereo not drawn) | 29.0 | 1 | 78.3* | 42.2 | 1
O=C(CC(SCCO)c1ccc2c(c1)OCO2)c1cccs1 (stereo not drawn) | 7.2 | 1 | 72.9* | 10.2 | 1
CC(=O)c1ccc(N=C2SCCCN2C(=O)C2CCCC2)cc1 | . | 1.1 | 63.5* | . | 1
COc1cc([N+](=O)[O-])ccc1NC(=O)NCc1ccco1 | . | 1 | 5.5 | . | 1.2
Cc1c(NC(=O)c2nn3c(C(F)(F)F)cc(-c4ccccc4)nc3c2Cl)c(=O)n(-c2ccccc2)n1C | 74.7 | 1 | 2.7 | 74.7 | 1.1
Cc1ccc2nc(-c3ccc(NS(=O)(=O)c4ccc(F)cc4)cc3)sc2c1 | 78.5 | 0.8 | 64.7* | 78.8 | 0.9
CC1(C)Cc2c(C#N)c(SCCC#N)nc(N3CCOCC3)c2CS1 | 95.2 | 0.8 | -0.7 | 84.5 | 0.9
Cc1c(-n2c(-c3ccccc3)nc3ccccc3c2=O)c(=O)n(-c2ccccc2)n1C | . | 0.9 | 0.5 | . | 0.9
COc1c(F)c(F)c(C(=O)Nc2ccccc2N2CCN(C(=O)C(C)C)CC2)c(F)c1F | 70.1 | 1 | 51.0* | 70.6 | 0.9
Cc1cccc(C)c1N(Cc1ccccc1F)S(C)(=O)=O | . | 1 | 1.6 | . | 1
CN(C)S(=O)(=O)c1ccc(N2CCCC2)c(C(=O)NCc2ccc(Cl)cc2)c1 | 73.5 | 1 | 3.8 | 75.9 | 1
CC(C)NCC(O)COCCOc1ccc(Br)cc1 (stereo not drawn) | 71.3 | 1.1 | 13.3 | 75.6 | 0.9
c1ccc(-c2nc(NCC3CCCO3)c3oc4ccccc4c3n2)cc1 (stereo not drawn) | 95.1 | 1 | 55.0* | 86.3 | 1
COc1ccccc1N(C(=O)NCc1ccccc1)C1=NCC(C)S1 (stereo not drawn) | 90.5 | 0.9 | 56.6* | 94.4 | 0.9
O=C(NCCc1c[nH]c2ccccc12)C(=O)NCC1OCCN1S(=O)(=O)c1ccccc1 (stereo not drawn) | . | 1 | 69.6* | . | 1
CCn1c(=O)c(C(=O)Nc2ccsc2C(=O)OC)c(O)c2ccccc21 | 4.7* | 1.2 | 3.7 | 4.8 | 1.1
COc1ccc(SCC(=O)Nc2ccc(N3CCN(C)CC3)c(F)c2)cc1 | . | 1.1 | 94.0* | . | 1.1
CC(=O)N1CCC(N(C(=O)Nc2c(F)cccc2F)C(C)C)CC1 | 100.8 | 1.1 | -6.8 | 94.2 | 1.1
Cc1ccccc1OCC(=O)N/N=C/c1cc2ccccc2nc1Cl | 15.4 | 0.9 | -3.0 | 19.8 | 0.9
Cc1cccc(NC(=O)c2cn(-c3ccccc3)nc2-c2ccccc2)c1 | 87.4 | 0.9 | 7.6 | 81.7 | 0.8
Cc1ccc2[nH]c(=O)c3cc(C(=O)N4CCN(C(=O)c5ccco5)CC4)sc3c2c1 | 96.1 | 0.9 | 2.9 | 105.2 | 0.9
